Measured values as given in ChEMBL document CHEMBL1151684, “Synthesis and antitumoral activity of novel 3-(2-substituted-1,3,4-oxadiazol-5-yl) and 3-(5-substituted-1,2,4-triazol-3-yl) beta-carboline derivatives” (2008).

Tests used:
Assay type in all cases: functional
786-0 = experiment: Growth inhibition of human 786-0 cells after 48 hrs by sulforhodamine B assay; conditions: 786-0, 48 h; for CC50: read-out: LC50 (the source's name)
Outline: (§1)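 Sulforhodamine B colorimetric assay following the NCI standard protocol, with doxorubicin as positive control. Each compound was tested at four concentrations in 10-fold dilutions (0.25 to 250). GI50, the concentration giving 50% growth reduction versus untreated control cells, was derived from dose–response curves.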

OVCAR = experiment: Growth inhibition of human OVCAR cells after 48 hrs by sulforhodamine B assay; outline: as §1
HT-29 = experiment: Growth inhibition of human HT-29 cells after 48 hrs by sulforhodamine B assay; conditions: HT-29, 48 h; outline: as §1
K562 = experiment: Growth inhibition of human K-562 cells after 48 hrs by sulforhodamine B assay; conditions: K562, 48 h; outline: as §1
MCF7 = experiment: Growth inhibition of human MCF7 cells after 48 hrs by sulforhodamine B assay; conditions: MCF7, 48 h; outline: as §1
[1] = Growth inhibition of human PCO3 cells after 48 hrs by sulforhodamine B assay; conditions: PCO3, 48 h; outline: as §1
UACC-62 = experiment: Growth inhibition of human UACC-62 cells after 48 hrs by sulforhodamine B assay; conditions: UACC-62, 48 h; outline: as §1
[2] = Growth inhibition of human NCI-460 cells after 48 hrs by sulforhodamine B assay; conditions: NCI-460, 48 h; outline: as §1

SMILES | GI50 (786-0) [µM] | GI50 (OVCAR) [µM] | GI50 (HT-29) [µM] | GI50 (K562) [µM] | GI50 (MCF7) [µM] | GI50 [1] [µM] | GI50 (UACC-62) [µM] | GI50 [2] [µM] | TGI (786-0) [µM] | CC50 (786-0) [µM] | TGI (OVCAR) [µM] | TGI (HT-29) [µM] | TGI (K562) [µM] | TGI (MCF7) [µM] | LC50 (concentration killing 50% of cells) [1] [µM] | TGI [1] [µM] | TGI (UACC-62) [µM] | LC50 (concentration for 50% net cell kill) [2] [µM] | TGI [2] [µM] | LC50 (concentration killing 50% of cells, NCI protocol) (UACC-62) [µM] | also measured
S=c1[nH]nc(-c2cc3c([nH]c4ccccc43)c(-c3ccccc3)n2)[nH]1 | 7.56 | 64.9 | 35.5 | 3.2 | > 100 | 4.11 | 6.36 | 6.36 | – | – | – | – | – | – | – | – | – | – | – | – | –
CN(C)c1ccc(-c2nc(-c3n[nH]c(=S)[nH]3)cc3c2[nH]c2ccccc23)cc1 | 0.04 | 1.09 | 8.63 | 11.1 | 8.63 | 1.37 | 1.74 | 0.06 | 1.24 | 37.3 | 7.28 | 51.5 | > 100 | 37 | > 100 | 6.68 | > 100 | > 100 | 8.96 | – | LC50 (concentration killing 50% of the cells, NCI protocol) (OVCAR): 47.9 µM; LC50 (concentration killing 50% of cells) (MCF7): > 100 µM
CN(C)c1ccc(-c2nc(-c3n[nH]c(=S)n3N)cc3c2[nH]c2ccccc23)cc1 | 0.97 | > 100 | > 100 | > 100 | > 100 | > 100 | 50.4 | 0.2 | 80 | > 100 | > 100 | > 100 | > 100 | > 100 | – | > 100 | > 100 | > 100 | 71.8 | – | –
COc1ccc(-c2nc(-c3n[nH]c(=S)[nH]3)cc3c2[nH]c2ccccc23)cc1 | 7.48 | > 100 | > 100 | > 100 | > 100 | > 100 | 66.8 | 0.1 | – | – | – | – | – | – | – | – | – | – | – | – | –
COc1cc(-c2nc(-c3n[nH]c(=S)o3)cc3c2[nH]c2ccccc23)ccc1O | 22.4 | 5.87 | 17.3 | 31.7 | 32.2 | 25.9 | 17.3 | 89.3 | > 100 | – | > 100 | > 100 | > 100 | > 100 | > 100 | 97.3 | 47.9 | – | > 100 | > 100 | –
COc1cc(-c2nc(-c3nnc(SC)o3)cc3c2[nH]c2ccccc23)ccc1O | 15.3 | 16.4 | 7.31 | 22.6 | 12.7 | 7.53 | 17.8 | 4.82 | 36.3 | > 100 | 59.8 | 39.4 | > 100 | 28.1 | > 100 | 39.4 | 48.6 | – | > 100 | > 100 | LC50 (concentration killing 50% of the cells present at the start) (HT-29): > 100 µM; LC50 (concentration killing 50% of cells) (MCF7): 61.2 µM
S=c1[nH]nc(-c2cc3c([nH]c4ccccc43)c(-c3ccccc3Cl)n2)o1 | 27.9 | 45.9 | 17.4 | 20.3 | 26.9 | 21.4 | 18.1 | 20.8 | > 100 | – | > 100 | > 100 | 74 | > 100 | – | > 100 | 80.1 | – | > 100 | > 100 | LC50 (concentration causing 50% net cell kill) (K562): > 100 µM
Nn1c(-c2cc3c([nH]c4ccccc43)c(-c3ccccc3Cl)n2)n[nH]c1=S | 39.5 | 6.8 | 33 | 62.4 | 70.1 | 24.7 | 20.2 | 15.4 | – | > 100 | 49.9 | > 100 | > 100 | > 100 | – | > 100 | 86.1 | > 100 | 38 | > 100 | LC50 (concentration killing 50% of the cells, NCI protocol) (OVCAR): > 100 µM
Oc1ccc(-c2nc(-c3n[nH]c(=S)[nH]3)cc3c2[nH]c2ccccc23)cc1 | 0.17 | 6.41 | 46.2 | > 100 | 19.8 | 0.5 | 10.6 | 6.69 | 23.8 | > 100 | > 100 | > 100 | > 100 | > 100 | > 100 | 40.7 | > 100 | – | > 100 | – | –
